# Screens as filed in PubChem.
# Rows were chosen to be rich in hits. Some 1.7% of all compounds tested hit in one or more screens of this group.
# IDE act: boosts human insulin-degrading enzyme activity in HEK cells | FAbeta-B cleavage, fluorescence polarization; 0% vehicle, 100% cell-free pure enzyme wells | activation, % at 5.96 µM | 340,000 tested, 0.073% active;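 active = activation above the mean of all tested compounds plus 3 SD, set per screening campaign, cut at about 17% in these data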
# HNF4A DNA FP: change in binding of human HNF4 alpha to DNA; HNF4a-FITC DNA binding, fluorescence polarization, 1 h; AID 1224865; activity change, % at 10 µM; P41235; 360,000 tested, 0.3% active; in the data active = activity change above about 30%, passing the limit was not always enough
# CSN deneddyl inh: CSN deneddylation inhibition | Purified CSN, SCF-Nedd8-OG deneddylation, fluorescence polarization | inhibition, % at 12.5 µM | 360,000 tested, 0.38% active | AID 651999;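 active = pattern-corrected inhibition above about 35%, with an unprinted fluorescence ratio check between 0.5 and 1.5, limit read from the data, passing the limit was not always enough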;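 note: 0% = enzyme with substrate and 100% = substrate without enzyme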
#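 Assay system: purified human Csn5 enzyme expressed in HEK293T cells; measure: % inhibition; also added: SCFSkp2-Nedd8OG substrate at 10 nM final; technique: fluorescence polarization; times: reaction 90 min, room temperature; medium: Tris buffer pH 7.5, NaCl, DTT, Tween-20, trehalose, ovalbumin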
# IDE inh: cellular human IDE inhibition. HEK cells, FAbetaB cleavage, fluorescence polarization. inhibition, % at 5.59 µM. 320,000 tested, 0.41% active. P14735;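 active = percent inhibition above the average of all tested compounds plus 3 SD, set per screening campaign, cut at about 16% in these data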;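 note: IDE supplied by intact live HEK cells; FP after avidin binding of uncleaved biotin substrate so inhibition keeps polarization high; 0% = DMSO wells and 100% = 60 µM reference IDE inhibitor Ii1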
# Rpn11 block: inhibitors of human proteasome Rpn11 | inhibition, % at 20 µM | O00487 | AID 588493 | human 26S proteasome, Ub4-pepOG fluorescence polarization; 20S core pre-blocked with epoxomicin | 360,000 tested, 0.59% active;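 active = inhibition at 20 µM, scaled to each plate's controls, above about 33%, limit read from the data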
# TPT1 inhibitor: inhibitors of Candida albicans tRNA 2'-phosphotransferase TPT1 | 300,000 tested, 0.81% active | inhibition, % at 5 µM | AID 1962 | recombinant caTPT1, FP RNA substrate dephosphorylation;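 active = inhibition above the mean of all tested compounds plus 3 SD, set per screening campaign, cut at about 24% in these data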;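 note: plate controls were DMSO alone for no effect and ferristatin control at 100 nM for full effect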
# TPT1 inh confirm: TPT1 (C. albicans) inhibition, confirmation. shares compounds with TPT1 inhibitor. recombinant caTPT1, fluorescence polarization, RNase T1 coupled. inhibition, % at 5 µM. 2,400 tested, 74% active;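 active = inhibition above the primary screen limit, the mean inhibition of all tested compounds plus 3 SD, cut at about 25% in these data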
# RNase T1 counter: blocks Aspergillus oryzae RNase T1, a TPT1 counter-screen; shares compounds with TPT1 inhibitor; RNase T1 cleavage, fluorescence polarization, 1536-well; inhibition, % at 5 µM; 2,400 tested, 83% active;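 active = inhibition above the solvent-only control well mean plus 3 SD, limit set per screening run, cut at about 23% in these data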;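 note: plate controls were DMSO wells with enzyme for no effect and wells without RNase T1 for full effect; inhibitors block cleavage so intact labeled substrate keeps polarization high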
# Target sequence (P00651 whole entry, looked up): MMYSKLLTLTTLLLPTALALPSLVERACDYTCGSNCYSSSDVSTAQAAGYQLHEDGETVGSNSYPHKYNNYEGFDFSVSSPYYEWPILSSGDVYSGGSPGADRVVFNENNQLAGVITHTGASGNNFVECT
# IDE cell inh cf: confirmation of human insulin-degrading enzyme inhibitors in cells. shares compounds with IDE inh. HEK cells, FAbetaB cleavage, fluorescence polarization. inhibition, % at 5.59 µM. 1,200 tested, 51% active. AID 435028;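 active = mean inhibition across triplicate wells above the cutoff set by the earlier primary insulin-degrading enzyme screen, cut at about 16% in these data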;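 note: 0% = DMSO wells and 100% = 60 µM reference IDE inhibitor Ii1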
# HEK cytotox: counter-screen for IDE inhibitors: cytotoxicity in HEK cells. shares compounds with IDE inh. HEK293 cytotoxicity, ATP luminescence. inhibition, % at 5.59 µM. 1,200 tested, 28% active; in the data active = inhibition above about 22%;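 note: 0% = vehicle wells and 100% = reference cytotoxic drug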
# Rpn11 inh conf: Rpn11 inhibition confirmation, single concentration; shares compounds with Rpn11 block; purified human 26S proteasome, Ub4-pepOG fluorescence polarization; proteasome pretreated with epoxomicin; inhibition, % at 20 µM; 1,900 tested, 29% active; AID 602318
# MMP-2 inh: MMP-2 (human) inhibition counter-screen; shares compounds with Rpn11 block; recombinant MMP-2, FRET peptide cleavage fluorescence; inhibition, % at 20 µM; 1,900 tested, 4% active; AID 602330;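 note: human MMP-2 activated beforehand with APMA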
# Thrombin FP: blocks bovine thrombin, flagging nonselective RPN11 hits. shares compounds with Rpn11 block. bovine thrombin cleavage of Ub4-pepOG, fluorescence polarization. inhibition, % at 20 µM. 1,900 tested, 13% active. AID 602333;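 active = mean inhibition at least 40% at 20 µM, or signal 3 deviations below plate average, so some actives read negative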;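 note: plate controls were thrombin with DMSO for no effect and buffer wells lacking thrombin for full effect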
# Target sequence (P00735 whole entry, looked up): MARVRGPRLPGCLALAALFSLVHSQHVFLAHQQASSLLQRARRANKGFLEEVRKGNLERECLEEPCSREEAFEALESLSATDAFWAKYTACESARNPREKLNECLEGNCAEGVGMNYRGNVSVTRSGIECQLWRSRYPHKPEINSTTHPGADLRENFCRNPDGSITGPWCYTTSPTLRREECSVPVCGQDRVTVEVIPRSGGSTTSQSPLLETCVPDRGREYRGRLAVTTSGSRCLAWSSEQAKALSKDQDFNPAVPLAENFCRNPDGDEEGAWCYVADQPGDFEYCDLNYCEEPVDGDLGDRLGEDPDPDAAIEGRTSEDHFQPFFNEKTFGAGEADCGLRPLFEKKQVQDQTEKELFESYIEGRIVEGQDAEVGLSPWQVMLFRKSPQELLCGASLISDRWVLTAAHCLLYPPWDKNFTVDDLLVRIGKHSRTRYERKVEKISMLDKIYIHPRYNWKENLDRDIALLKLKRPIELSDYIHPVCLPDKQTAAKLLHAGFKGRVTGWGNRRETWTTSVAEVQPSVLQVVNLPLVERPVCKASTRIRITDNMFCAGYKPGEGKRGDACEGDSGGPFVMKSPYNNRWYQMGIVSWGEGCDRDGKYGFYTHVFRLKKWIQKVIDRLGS
# Active calls of the source: *; nt = not tested or not shown; ! = repeats disagree. Cut-off read from the data, not from the text of the source, unless noted: active = inhibition above about 40%; inactive = the rest.
SMILES,IDE act,HNF4A DNA FP,CSN deneddyl inh,IDE inh,Rpn11 block,TPT1 inhibitor,TPT1 inh confirm,RNase T1 counter,others
N#Cc1ccc(NC(=S)N2Cc3ccccc3-n3nncc3C2)cc1,nt,1,4,nt,4,nt,nt,nt,
O=C1NC(=O)N(c2ccccc2)C(=O)/C1=C\c1ccc([N+](=O)[O-])o1,nt,nt,nt,13,nt,16,nt,nt,
Cc1cc(C)c(-n2c(O)c(/C=N/NC(=O)c3ccncc3)c(=O)[nH]c2=O)c(C)c1,nt,7,5,3,27,24*,29*,40*,
CN(C)CCN=Cc1c(O)n(Cc2ccc3c(c2)OCO3)c(=S)[nH]c1=O,7,1,-4,1,13,-2,nt,nt,
Cc1ccc(C(O)(C(=O)OC(C)C)C(O)c2ccccc2)cc1 (stereo unspecified),nt,2,-5,nt,nt,nt,nt,nt,
O=c1[nH]c(=O)n(CC2CCCO2)c(O)c1/C=C1\C=Nc2ccccc21 (stereo unspecified),-5,3,3,4,48*!,37*!,16,24*,Rpn11 inh conf=19;MMP-2 inh=-15;Thrombin FP=12
O=C(N/N=C/c1c(O)n(C2CCCCC2)c(=S)[nH]c1=O)c1ccccc1,-2,3,8,3,46*,1,nt,nt,Rpn11 inh conf=50*;MMP-2 inh=-2;Thrombin FP=-15
CN1C(=O)C(C)(C2=CCCCC2)C(=O)NC1=S (stereo unspecified),4,5,-1,nt,-2,nt,nt,nt,
O=c1[nH]c(=O)n(-c2cccc3ccccc23)c(O)c1/C=N/N1CCCCC1c1cccnc1 (stereo unspecified),1,33*,27,7,44*,51*,67*,81*,Rpn11 inh conf=90*;MMP-2 inh=26;Thrombin FP=67*
COc1cc(/C=C/c2nc3ccccc3c(=O)n2-c2ccccc2O)ccc1O,-61,10,24,60*,nt,26*,45*,49*,IDE cell inh cf=128*;HEK cytotox=15
S=C(NCCc1ccccc1)N1Cc2cc(N3CCCCC3)ccc2-n2nncc2C1,nt,3,3,nt,14,nt,nt,nt,
O=C(C1CCCCC1)N1Cc2ccccc2-n2nncc2C1,nt,4,3,nt,7,nt,nt,nt,
O=c1[nH]c(O)c(N=Nc2ccc3c(c2)OCCO3)c(=O)[nH]1,3,17,-3,4,55*,1,nt,nt,Rpn11 inh conf=35;MMP-2 inh=-22;Thrombin FP=22
C=CCN1Cc2ccccc2-n2nncc2C1,nt,-4,0,nt,2,nt,nt,nt,
COC(=O)C1=C(c2ccc(F)cc2OCc2ccccc2)C[C@@H]2CC[C@H]1N2C(=O)NCc1ccc2c(c1)OCO2,5,-3,0,4,-2,nt,nt,nt,
Cc1cccc(-n2c(O)c(/C=C/C=Nc3ccccc3)c(=O)[nH]c2=O)c1,-49,163,8,38*,nt,183*,187*,173*,IDE cell inh cf=56*;HEK cytotox=8
O=C(N/N=C/c1c(O)n(C2CCCCC2)c(=S)[nH]c1=O)c1ccccc1O,7,-1,3,-4,49*,7,nt,nt,Rpn11 inh conf=53*;MMP-2 inh=-22;Thrombin FP=13
O=C1NCN(c2ccccc2)C12CCN(C(c1nnnn1-c1ccc3c(c1)OCCO3)C1CC1)CC2 (stereo unspecified),nt,0,-3,nt,2,nt,nt,nt,
O=c1[nH]c(=S)n(C2CC2)c(O)c1/C=N/Nc1ccccc1,-1,1,-4,0,-1,0,nt,nt,
COc1ccc(CN2C(=O)NC(=O)/C(=C/c3ccoc3)C2=O)cc1,-35,16,161,27*,186*,174*,19,32*,IDE cell inh cf=9;HEK cytotox=4;Rpn11 inh conf=96*;MMP-2 inh=44*;Thrombin FP=10
Cc1ccccc1N1C(=O)NC(=O)/C(=C/c2ccc(N3CCOCC3)o2)C1=O,-11,108*,132,27*,nt,123*,136*,138*,IDE cell inh cf=19*;HEK cytotox=3
COc1ccc(C(c2nnnn2-c2c(C)cccc2C)N2CCC3(CC2)C(=O)NCN3c2ccccc2)cc1 (stereo unspecified),nt,1,-1,nt,22,nt,nt,nt,
Cc1ccccc1N1C(=O)/C(=C/c2ccco2)C(=O)NC1=S,nt,nt,nt,1,nt,80*,80*,14,
CC(C)CCNC(=O)c1cc(C(=O)c2cc(Br)ccc2O)cn(CCC(C)C)c1=O,2,7,5,5,45*,4,nt,nt,Rpn11 inh conf=-10;MMP-2 inh=-17;Thrombin FP=-9
CC1CC2(C)C(CCC3C2CCC2(C)C(OP(=O)(N4CC4)N4CC4)CCC32)CC1=O (stereo unspecified),4,-1,1,nt,2,nt,nt,nt,
SMILES,IDE act,HNF4A DNA FP,CSN deneddyl inh,IDE inh,Rpn11 block,TPT1 inhibitor,TPT1 inh confirm,RNase T1 counter,others
C=CCN1C(=O)NC(=O)/C(=C/c2ccoc2)C1=O,-11,-3,17,19*,-23,106*,10,17,IDE cell inh cf=10;HEK cytotox=8
C[C@]12CCC3C(CC[C@H]4C[C@H](O)CC[C@]34C)C1CCC2=O (stereo partly specified),1,-5,-3,5,-2,nt,nt,nt,
O=c1[nH]c(=S)n(Cc2ccc(F)cc2)c(O)c1/C=N/N1CCCCCC1,0,35,-5,1,57*,8,nt,nt,Rpn11 inh conf=23;MMP-2 inh=25;Thrombin FP=13
COc1cc(/C=C/c2nc3ccccc3c(=O)n2-c2cccc(O)c2)ccc1O,-114,17,9,65*,93*,34*,50*,54*,IDE cell inh cf=153*;HEK cytotox=19;Rpn11 inh conf=19;MMP-2 inh=26;Thrombin FP=19
O=[N+]([O-])c1oc2ccc3ccccc3c2c1CCO,4,1,6,nt,2,nt,nt,nt,
O=c1[nH]c(O)c(N=Nc2ccc(S(=O)(=O)N3CCOCC3)cc2)c(=O)[nH]1,-2,2,7,-3,-5,-3,nt,nt,
C=CCn1c(O)c(C=NCCN(C)C)c(=O)[nH]c1=O,-1,14,9,7,16,30*,35*,45*,
c1ccc2[nH]c(CCN3CCCCC3)nc2c1,nt,-1,-2,nt,6,nt,nt,nt,
COc1ccc(N2C(=O)/C(=C/c3ccc(C)o3)C(=O)NC2=S)c(OC)c1,4,5,32,8,51*,19,nt,nt,Rpn11 inh conf=9;MMP-2 inh=33;Thrombin FP=40*
